pIC50, pKi: −log10 of the molar value. Active and inactive are the calls of the source. The calls are words filed in the database; no cut-off is given here. Non-standard residues stand in square brackets, D forms with d. Residues, ends and D or L forms follow the SMILES beside them. dTrp(2-Me) = Cc1[nH]c2ccccc2c1C[C@@H](N)C(=O)O
Tests used:
[1] = system: Mus musculus; assay: Increase in food intake in po dosed C57Bl6j mouse free feeding model measured in 2 hrs intervals; type: functional, organism-based
Method in brief: (§1)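 Male mice (C57Bl6j, GHSr1-/- or wild-type littermates) were acclimatized 3 weeks to reversed light-dark, then individually housed 7 days and grouped (n=10-12) by baseline intake and body weight. Suspensions in 1% Pluronic F127 or vehicle were gavaged at 10 mL/kg about 1 h before dark onset. Pre-weighed food was reweighed at 2, 4, 6 and 24 h.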

[2] = Cmax in Han-Wistar rat at 2 mg/kg, po by LC-MS/MS method; type: ADME, organism-based; design: dose 2 mg/kg, route oral; details: in vivo
Method in brief: (§2)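 Oral gavage in male HW rats, beagle dogs or CD-1 mice, vehicle Pluronic F127 in water. EDTA plasma was collected over 24 h and quantified by LC/MS/MS after acetonitrile precipitation. Cmax and bioavailability were obtained by non-compartmental analysis against IV data.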

[3] = Unbound fraction in beagle dog plasma; type: ADME, cell-free, Canis lupus familiaris
[4] = Unbound fraction in CD1 mouse plasma; type: ADME, cell-free
[5] = Volume of distribution at steady state in beagle dog at 2 mg/kg, iv; type: ADME, organism-based, Canis lupus familiaris; design: dose 2 mg/kg, route intravenous; details: in vivo, read-out: Vdss
Method in brief: (§3)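 Male HW rats, beagle dogs or CD-1 mice received an IV bolus in 5% DMSO/95% hydroxypropyl-β-cyclodextrin (30% w/v). EDTA plasma was sampled over 24 h and assayed by LC/MS/MS after acetonitrile protein precipitation. CL and Vss were obtained by non-compartmental analysis.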

[6] = Volume of distribution at steady state in CD1 mouse at 2 mg/kg, iv; type: ADME, organism-based; design: dose 2 mg/kg, route intravenous; details: in vivo, read-out: Vdss; method in brief: as §3
[7] = Cmax in CD1 mouse at 1.3 mg/kg, po; type: ADME, organism-based; design: dose 1.3 mg/kg, route oral; details: in vivo; method in brief: as §2
[8] = Displacement of [125I]human ghrelin from mouse GHS-R1a expressed in HEK cell membranes after 60 mins by gamma counting method; details: hek293
Method in brief: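 HEK cell membranes stably overexpressing mouse or rat GHS-R1a (4 µg/well) incubated 60 min at rt with 20 pM [125I]human ghrelin and competing compound. Buffer: 50 mM Tris-HCl, 5 mM MgCl2, 0.01% BSA, pH 7.4, plus 10 µM methyl arachidonyl fluorophosphonate. Stopped by filtration over PEI-soaked GF/C filters with ice-cold washes, then gamma counting. IC50 is the mean of ≥2 independent determinations.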

[9] = Cmax in Han-Wistar rat at 2 mg/kg, po; type: ADME, organism-based; design: dose 2 mg/kg, route oral; details: in vivo; method in brief: as §2
[10] = system: Mus musculus; assay: Reduction in free feeding level in po dosed C57Bl6j mouse free feeding model measured during 2 to 6 hrs; type: functional, organism-based; method in brief: as §1
[11] = Cmax in beagle dog at 2 mg/kg, po; type: ADME, organism-based, Canis lupus familiaris; design: dose 2 mg/kg, route oral; details: in vivo; method in brief: as §2
[12] = Oral bioavailability in CD1 mouse at 1.3 mg/kg; type: ADME, organism-based; details: in vivo; method in brief: as §2
[13] = Volume of distribution at steady state in Han-Wistar rat at 2 mg/kg, iv; type: ADME, organism-based; design: dose 2 mg/kg, route intravenous; details: in vivo, read-out: Vdss; method in brief: as §3
[14] = Lipophilicity, logD of the compound; type: physicochemical; details: octanol/water
[15] = system: Mus musculus; assay: Reduction in free feeding level in po dosed C57Bl6j mouse free feeding model measured during 0 to 2 hrs; type: functional, organism-based; method in brief: as §1
[16] = Clearance in CD1 mouse at 2 mg/kg, iv; type: ADME, organism-based; design: dose 2 mg/kg, route intravenous; details: in vivo; method in brief: as §3
[17] = target: Growth hormone secretagogue receptor type 1 (Rattus norvegicus) (UniProt O08725); assay: Displacement of [125I]human ghrelin from rat GHS-R1a expressed in HEK cell membranes after 60 mins by gamma counting method; details: hek293
Chain of Growth hormone secretagogue receptor type 1 (Rattus norvegicus) (O08725 whole entry, looked up, the tested form may be a part): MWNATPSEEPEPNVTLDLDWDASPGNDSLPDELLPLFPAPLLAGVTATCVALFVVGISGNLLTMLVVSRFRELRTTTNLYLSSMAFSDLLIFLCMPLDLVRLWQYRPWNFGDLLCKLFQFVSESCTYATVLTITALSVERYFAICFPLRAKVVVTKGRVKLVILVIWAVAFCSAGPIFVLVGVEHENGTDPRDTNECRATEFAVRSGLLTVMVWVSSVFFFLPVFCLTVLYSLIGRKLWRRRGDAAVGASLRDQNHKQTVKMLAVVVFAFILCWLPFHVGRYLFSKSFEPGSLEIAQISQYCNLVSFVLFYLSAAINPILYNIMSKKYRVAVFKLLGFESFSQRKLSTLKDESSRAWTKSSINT

[18] = Ratio of drug level in homogenized brain to plasma in Han-Wistar rat measured 1 hr after iv bolus then iv infusion by LC-MS/MS method; type: ADME, organism-based; details: read-out: BPR
Method in brief: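 Brain:plasma ratio in homogenized brain 1 h after IV bolus followed by IV infusion. The free ratio used free fractions measured in plasma and brain (brain slice method or brain homogenate).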

[19] = Oral bioavailability in beagle dog at 2 mg/kg; type: ADME, organism-based, Canis lupus familiaris; details: in vivo; method in brief: as §2
[20] = (§4) Oral bioavailability in Han-Wistar rat at 2 mg/kg; type: ADME, organism-based; details: Han-Wistar, in vivo; method in brief: as §2
[21] = Clearance in beagle dog at 2 mg/kg, iv; type: ADME, organism-based, Canis lupus familiaris; design: dose 2 mg/kg, route intravenous; details: in vivo; method in brief: as §3
[22] = system: Mus musculus; assay: Reduction in free feeding level in po dosed C57Bl6j mouse free feeding model measured over 24 hrs period; type: functional, organism-based; method in brief: as §1
[23] = Clearance in Han-Wistar rat at 2 mg/kg, iv; type: ADME, organism-based; design: dose 2 mg/kg, route intravenous; details: in vivo; method in brief: as §3
[24] = Unbound fraction in Han-Wistar rat plasma; type: ADME, cell-free
[25] = system: MDR1; assay: Apparent permeability in MDCK cells expressing MDR1 at 10 uM assessed as apical to basolateral side transport; type: ADME, cell-based, Canis lupus familiaris; details: dog
Method in brief: (§5)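 MDCK-MDR1 monolayers incubated with compound at 10 µM; permeability measured in both A→B and B→A directions, giving Papp A-B (x10^6 cm/s) and the efflux ratio.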

[26] = target: Sodium-dependent dopamine transporter (Homo sapiens, UniProt Q01959); assay: Inhibition of DAT (unknown origin)
Chain of Sodium-dependent dopamine transporter (Q01959 whole entry): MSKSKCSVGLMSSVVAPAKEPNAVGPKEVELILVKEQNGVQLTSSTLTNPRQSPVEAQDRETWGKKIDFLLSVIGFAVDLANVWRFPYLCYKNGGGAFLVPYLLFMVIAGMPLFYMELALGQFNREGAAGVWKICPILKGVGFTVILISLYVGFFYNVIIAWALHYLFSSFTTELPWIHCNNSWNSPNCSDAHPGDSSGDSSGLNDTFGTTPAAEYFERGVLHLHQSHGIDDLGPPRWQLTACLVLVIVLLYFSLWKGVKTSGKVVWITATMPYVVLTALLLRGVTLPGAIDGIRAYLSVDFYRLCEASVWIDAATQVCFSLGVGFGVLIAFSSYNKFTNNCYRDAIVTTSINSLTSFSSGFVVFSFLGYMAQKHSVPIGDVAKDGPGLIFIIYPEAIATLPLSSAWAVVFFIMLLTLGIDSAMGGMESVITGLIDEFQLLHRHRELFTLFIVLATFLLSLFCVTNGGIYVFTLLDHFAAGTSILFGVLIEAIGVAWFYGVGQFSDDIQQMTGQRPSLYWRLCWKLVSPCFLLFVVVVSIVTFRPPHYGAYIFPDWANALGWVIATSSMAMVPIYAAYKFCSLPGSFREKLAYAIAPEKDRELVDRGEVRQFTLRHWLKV

[27] = target: Voltage-gated inwardly rectifying potassium channel KCNH2 (Homo sapiens, UniProt Q12809); assay: Inhibition of human ERG at 33 uM
Chain of Voltage-gated inwardly rectifying potassium channel KCNH2 (Q12809 whole entry): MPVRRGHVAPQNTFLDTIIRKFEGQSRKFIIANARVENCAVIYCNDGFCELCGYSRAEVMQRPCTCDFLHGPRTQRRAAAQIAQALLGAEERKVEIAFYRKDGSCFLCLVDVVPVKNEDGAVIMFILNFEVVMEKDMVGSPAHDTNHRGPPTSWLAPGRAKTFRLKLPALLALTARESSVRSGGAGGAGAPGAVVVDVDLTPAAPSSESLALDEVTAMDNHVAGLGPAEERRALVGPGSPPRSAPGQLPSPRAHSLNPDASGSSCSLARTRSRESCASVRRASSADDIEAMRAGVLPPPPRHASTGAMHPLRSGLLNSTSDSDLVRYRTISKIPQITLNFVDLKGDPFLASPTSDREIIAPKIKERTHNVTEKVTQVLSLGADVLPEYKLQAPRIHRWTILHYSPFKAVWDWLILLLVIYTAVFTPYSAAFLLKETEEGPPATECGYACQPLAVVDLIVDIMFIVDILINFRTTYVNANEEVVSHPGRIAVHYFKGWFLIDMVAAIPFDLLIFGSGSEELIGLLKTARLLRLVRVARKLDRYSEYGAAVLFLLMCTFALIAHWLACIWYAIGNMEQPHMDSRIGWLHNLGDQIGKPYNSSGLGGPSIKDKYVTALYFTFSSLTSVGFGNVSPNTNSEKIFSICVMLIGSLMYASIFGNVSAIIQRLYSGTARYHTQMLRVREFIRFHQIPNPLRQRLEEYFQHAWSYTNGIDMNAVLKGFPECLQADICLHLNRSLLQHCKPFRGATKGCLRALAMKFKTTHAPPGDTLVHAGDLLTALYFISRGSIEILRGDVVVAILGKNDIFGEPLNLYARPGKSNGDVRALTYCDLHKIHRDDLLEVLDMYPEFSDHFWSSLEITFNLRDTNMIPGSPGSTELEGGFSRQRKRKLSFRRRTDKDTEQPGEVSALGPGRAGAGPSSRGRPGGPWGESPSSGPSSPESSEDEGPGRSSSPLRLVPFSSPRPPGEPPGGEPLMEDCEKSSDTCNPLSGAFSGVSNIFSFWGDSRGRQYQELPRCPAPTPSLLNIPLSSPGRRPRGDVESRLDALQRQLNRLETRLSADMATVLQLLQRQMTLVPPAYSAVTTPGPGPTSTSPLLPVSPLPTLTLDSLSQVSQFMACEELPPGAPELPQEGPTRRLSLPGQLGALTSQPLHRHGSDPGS

[28] = system: Mus musculus; assay: Reduction in free feeding level in po dosed GHS-R1a knock out C57Bl6j mouse free feeding model measured over 6 hrs; type: functional, organism-based; method in brief: as §1
[29] = Cmax in CD1 mouse at 7 mg/kg, po; type: ADME, organism-based; design: dose 7 mg/kg, route oral; details: in vivo; method in brief: as §2
[30] = Ratio of drug level in homogenized brain to plasma in CD1 mouse at 7 mg/kg, po measured after 6 hrs by LC-MS/MS method; type: ADME, organism-based; design: dose 7 mg/kg, route oral; details: read-out: BPR
Method in brief: (§6)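 CD-1 mice dosed PO in 1% Pluronic F127. Drug was measured in homogenized brain and in plasma 6 h after dosing and expressed as a brain:plasma ratio. The free ratio used free fraction measured in mouse plasma and rat brain (brain slice or brain homogenate).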

[31] = Cmax in CD1 mouse at 2 mg/kg, po by LC-MS/MS method; type: ADME, organism-based; design: dose 2 mg/kg, route oral; details: in vivo; method in brief: as §2
[32] = system: Mus musculus; assay: Reduction in free feeding level in po dosed C57Bl6j mouse free feeding model measured in first 6 hrs; type: functional, organism-based; method in brief: as §1
[33] = Oral bioavailability in CD1 mouse at 7 mg/kg; type: ADME, organism-based; details: in vivo; method in brief: as §2
[34] = target: Neuronal acetylcholine receptor subunit alpha-4 (Homo sapiens, UniProt P43681); assay: Inhibition of alpha4 nAChR (unknown origin)
Chain of Neuronal acetylcholine receptor subunit alpha-4 (P43681 whole entry): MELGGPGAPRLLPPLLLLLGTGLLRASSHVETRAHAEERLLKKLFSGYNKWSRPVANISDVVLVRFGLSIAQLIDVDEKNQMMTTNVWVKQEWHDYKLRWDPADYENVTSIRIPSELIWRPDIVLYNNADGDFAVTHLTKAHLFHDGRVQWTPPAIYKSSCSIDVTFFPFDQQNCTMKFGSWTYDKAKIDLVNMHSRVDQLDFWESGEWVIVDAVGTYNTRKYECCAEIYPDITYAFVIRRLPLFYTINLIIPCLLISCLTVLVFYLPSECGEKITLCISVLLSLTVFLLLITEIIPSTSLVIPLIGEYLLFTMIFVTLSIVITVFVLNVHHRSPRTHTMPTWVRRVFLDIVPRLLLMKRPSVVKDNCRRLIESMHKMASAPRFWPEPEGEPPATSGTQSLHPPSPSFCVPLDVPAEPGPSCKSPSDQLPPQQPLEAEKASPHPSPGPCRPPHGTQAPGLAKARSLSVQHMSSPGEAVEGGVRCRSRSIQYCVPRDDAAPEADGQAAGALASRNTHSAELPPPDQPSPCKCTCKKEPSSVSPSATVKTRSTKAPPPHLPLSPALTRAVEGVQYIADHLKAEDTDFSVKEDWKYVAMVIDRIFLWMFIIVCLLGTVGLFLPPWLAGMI

[35] = system: Rattus norvegicus; assay: as §4; type: ADME, organism-based; details: in vivo; method in brief: as §2
[36] = Ratio of drug level in homogenized brain to plasma in CD1 mouse at 2 mg/kg, po measured after 6 hrs by LC-MS/MS method; type: ADME, organism-based; design: dose 2 mg/kg, route oral; details: read-out: BPR; method in brief: as §6
[37] = system: MDR1; assay: Efflux ratio in MDCK cells expressing MDR1 at 10 uM; type: ADME, cell-based, Canis lupus familiaris; details: dog; method in brief: as §5
[38] = target: Growth hormone secretagogue receptor type 1 (Homo sapiens, UniProt Q92847); assay: Displacement of [125I]human ghrelin from human GHS-R1a expressed in HEK cell membranes after 60 mins by gamma counting method; design: species or system HEK293
Chain of Growth hormone secretagogue receptor type 1 (Q92847 whole entry): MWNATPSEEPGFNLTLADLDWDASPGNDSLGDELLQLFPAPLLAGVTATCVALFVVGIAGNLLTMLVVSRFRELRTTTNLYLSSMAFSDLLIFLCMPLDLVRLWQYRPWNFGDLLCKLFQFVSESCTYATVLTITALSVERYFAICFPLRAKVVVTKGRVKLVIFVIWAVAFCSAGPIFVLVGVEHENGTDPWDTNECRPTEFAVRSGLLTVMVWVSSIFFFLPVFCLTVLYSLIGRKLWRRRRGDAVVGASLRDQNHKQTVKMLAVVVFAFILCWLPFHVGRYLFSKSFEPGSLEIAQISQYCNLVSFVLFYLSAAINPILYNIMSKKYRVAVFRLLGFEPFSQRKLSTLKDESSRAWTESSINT

[39] = Ratio of free drug level in homogenized brain to plasma in CD1 mouse measured 6 hrs after oral dosing by LC-MS/MS method; type: ADME; method in brief: as §6

fraction unbound [3]	fraction unbound [4]	Vd [5] [L/kg]	Vd [6] [L/kg]	pIC50 [8]	Cmax [9] [nM]	Cmax [11] [nM]	Vd [13] [L/kg]	logD [14]	clearance [16] [mL/min/kg]	bioavailability [19] [%]	clearance [21] [mL/min/kg]	clearance [23] [mL/min/kg]	fraction unbound [24]	Papp A→B at 10 µM [25] [×10⁻⁶ cm/s]	Cmax [31] [nM]	SMILES	Activity [22]	further results
–	–	–	–	–	–	–	–	–	–	–	–	–	–	–	–	Cc1[nH]c2ccccc2c1C[C@@H](NC(=O)[C@@H](N)Cc1c[nH]cn1)C(=O)N[C@@H](C)C(=O)N[C@@H](Cc1c[nH]c2ccccc12)C(=O)N[C@H](Cc1ccccc1)C(=O)N[C@@H](CCCCN)C(N)=O (H-H[dTrp(2-Me)]AW[dF]K-NH2)	–	Activity [1]: Active
0.0078	0.006	0.3	0.8	8.96	580	11000	0.9	1.7	2.9	87	0.69	2.6	0.0035	0.53	–	CN1CCN(CCCS(=O)(=O)c2ccc3nc(NC(=O)NC(=O)c4cc(N5CCOCC5)ccc4Cl)sc3c2)CC1	inactive	Cmax [2]: 1200 nM; Cmax [7]: 1300 nM; Activity [10]: inactive; bioavailability [12]: 50%; Activity [15]: Active; IC50 [17]: 3.4 nM; Kp at 1 h [18]: < 0.03; bioavailability [20]: 30%
0.016	0.009	0.4	0.4	7.41	4500	1000	0.7	2.3	1.8	31	10	1.9	0.002	5.4	6500	CN1CCC(S(=O)(=O)c2ccc3nc(NC(=O)NC(=O)c4cc(N5CCOCC5)ccc4Cl)sc3c2)CC1	inactive	pKi [26]: 6.54; inhibition (INH) [27]: Not Active; Activity [28]: inactive; Cmax [29]: 8000 nM; Kp at 6 h [30]: 0.21; Activity [32]: Active; bioavailability [33]: 25%; pKi [34]: 7.28; F [35]: 171%
–	–	–	–	–	–	–	–	2.6	–	–	–	–	–	1.1	640	Cc1ccnn1-c1ccc(Cl)c(C(=O)NC(=O)Nc2nc3ccc(S(=O)(=O)C4CCN(C)CC4)cc3s2)c1	–	Kp at 6 h [36]: 0.9; efflux ratio at 10 µM [37]: 15; pIC50 [38]: 7.48; Kp uu at 6 h [39]: 0.61

Source: ChEMBL document CHEMBL3352721, “Identification, optimization, and pharmacology of acylurea GHS-R1a inverse agonists” (J Med Chem, 2014)
